Laboratory results published in ChEMBL document CHEMBL1132570, “Synthesis of cytotoxic indenoisoquinoline topoisomerase I poisons” (1999).

How the values were obtained:
SF-539 [1] = test: Compound was tested for its cytotoxicity against CNS SF-539 Human cancer cell line; assay type: functional
How it was run: (§1)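 GI50 = concentration giving 50% growth inhibition, from a screen of about 55 human cancer cell lines over a 10^-8 to 10^-4 M test range. Values come from two determinations where a population standard deviation is shown, otherwise from single determinations.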

DU-145 = test: Cytotoxicity against prostate DU-145 human cancer cell line.; assay type: functional; how it was run: as §1
[2] = molecular target: T1, DNA topoisomerase 1 (Homo sapiens) (UniProt P11387); test: The activity was examined against DNA topoisomerase I mediated DNA cleavage using 3'-End-labelled 161 BP plasmid DNA. 0 indicates inactive
T1 sequence (whole entry): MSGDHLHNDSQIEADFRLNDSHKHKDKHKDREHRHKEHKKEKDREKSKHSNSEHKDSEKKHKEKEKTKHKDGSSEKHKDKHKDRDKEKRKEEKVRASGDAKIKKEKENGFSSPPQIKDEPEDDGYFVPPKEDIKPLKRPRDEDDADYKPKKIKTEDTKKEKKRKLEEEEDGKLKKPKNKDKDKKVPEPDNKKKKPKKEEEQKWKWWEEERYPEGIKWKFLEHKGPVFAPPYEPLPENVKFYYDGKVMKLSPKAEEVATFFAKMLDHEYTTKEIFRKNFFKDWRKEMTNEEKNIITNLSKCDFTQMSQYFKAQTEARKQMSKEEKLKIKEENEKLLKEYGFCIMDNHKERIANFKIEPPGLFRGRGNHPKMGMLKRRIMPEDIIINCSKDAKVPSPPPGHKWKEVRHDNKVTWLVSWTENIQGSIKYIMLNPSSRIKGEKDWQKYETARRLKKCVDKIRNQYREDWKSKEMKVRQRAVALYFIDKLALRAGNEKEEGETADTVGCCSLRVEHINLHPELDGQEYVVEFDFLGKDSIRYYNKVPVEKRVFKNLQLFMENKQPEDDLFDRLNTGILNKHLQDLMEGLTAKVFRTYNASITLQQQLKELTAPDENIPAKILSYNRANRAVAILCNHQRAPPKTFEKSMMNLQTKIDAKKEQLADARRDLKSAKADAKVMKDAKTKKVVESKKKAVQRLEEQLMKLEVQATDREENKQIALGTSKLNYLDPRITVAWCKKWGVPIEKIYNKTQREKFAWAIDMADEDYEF
How it was run: (§2)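 A 161 bp PvuII–HindIII fragment of pBluescript SK(–) was 3'-end-labeled at the HindIII site with [α-32P]dCTP by Klenow fill-in. About 50 000 dpm per reaction was incubated with top1 and drug (0.1–300 μM) at 30 °C for 30 min, then stopped with 0.5% SDS (final). Products were run on 16% polyacrylamide/7 M urea gels at 51 °C and imaged by phosphorimager.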

MDA-MB-435 [3] = test: In vitro cytotoxicity against MDA-MB-435 (Human breast cancer) cell line.; assay type: functional; how it was run: as §1
OVCAR-3 = test: Cytotoxicity against ovarian OVCAR-3 human cancer cell line.; assay type: functional; how it was run: as §1
SN12C = test: In vitro cytotoxicity against SN12C (Human renal cancer) cell line.; assay type: functional; how it was run: as §1
UACC-62 = test: In vitro cytotoxicity against UACC-62 (Human melanoma) cell line.; assay type: functional; how it was run: as §1
HOP-62 = test: Cytotoxicity against lung HOP-62 human cancer cell line.; assay type: functional; how it was run: as §1
HCT-116 = test: Cytotoxicity against colon HCT116 human cancer cell line.; assay type: functional; how it was run: as §1
SF-539 [4] = test: Compound was tested for its cytotoxicity against CNS SF-539 cell line; assay type: functional; conditions: Homo sapiens; how it was run: as §1
MDA-MB-435 [5] = test: Compound was tested for its cytotoxicity against breast MDA-MB-435 Human cancer cell line; assay type: functional; how it was run: as §1
[6] = molecular target: T1, DNA topoisomerase 1 (Homo sapiens); test: The activity was examined against DNA topoisomerase I mediated DNA cleavage using 3'-End-labelled 161 BP plasmid DNA.0 indicates inactive; how it was run: as §2
[7] = molecular target: T1, DNA topoisomerase 1 (Homo sapiens); test: The activity was examined against DNA topoisomerase I mediated DNA cleavage using 3''-End-labelled 161 BP plasmid DNA.+ indicates between 20 and 50% of the activity of 1 uM camptothecin; how it was run: as §2
[8] = molecular target: T1, DNA topoisomerase 1 (Homo sapiens); test: The activity was examined against DNA topoisomerase I mediated DNA cleavage using 3''-End-labelled 161 BP plasmid DNA; +/- less than 20% of the activity of 1 uM camptothecin; how it was run: as §2
[9] = molecular target: T1, DNA topoisomerase 1 (Homo sapiens); test: The activity was examined against DNA topoisomerase I mediated DNA cleavage using 3''-End-labelled 161 BP plasmid DNA. +/- indicates less than 20% of the activity 0f 1 uM camptothecin; how it was run: as §2
[10] = molecular target: T1, DNA topoisomerase 1 (Homo sapiens); test: The activity was examined against DNA topoisomerase I mediated DNA cleavage using 3''-End-labelled 161 BP plasmid DNA. +/- indicates less than 20% of the activity of 1 uM camptothecin; how it was run: as §2

| Structure (SMILES) | Top1 cleavage activity [2] | Top1 cleavage activity [6] | Top1 cleavage activity [8] | Top1 cleavage activity [9] | Top1 cleavage activity [10] | GI50 (SF-539 [1]) [µM] | GI50 (DU-145) [µM] | GI50 (MDA-MB-435 [3]) [µM] | GI50 (OVCAR-3) [µM] | GI50 (SN12C) [µM] | GI50 (UACC-62) [µM] | GI50 (HOP-62) [µM] | GI50 (HCT-116) [µM] | GI50 (SF-539 [4]) [µM] | GI50 (MDA-MB-435 [5]) [µM] | Top1 cleavage activity [7] |
| --- | --- | --- | --- | --- | --- | --- | --- | --- | --- | --- | --- | --- | --- | --- | --- | --- |
| COC(=O)Cn1c2c(c3ccccc3c1=O)C(=O)c1ccccc1-2 | 0 | – | – | – | – | > 100 | > 100 | > 100 | > 100 | > 100 | > 100 | – | – | – | – | – |
| COc1cc2c3c(n(C)c(=O)c2cc1OC)-c1cc2c(cc1C3=O)OCO2 | – | – | – | – | – | 41 | 37 | 96 | – | 68 | 4.2 | 1.3 | 35 | – | – | – |
| O=C1c2ccccc2-c2c1c1ccccc1c(=O)n2C1CC1 | 0 | – | – | – | – | – | > 100 | – | > 100 | > 100 | 84 | 61 | > 100 | > 100 | > 100 | – |
| COc1cc2c3c(n(C)c(=O)c2cc1OC)-c1cc(OCc2ccccc2)c(OCc2ccccc2)cc1C3=O | – | 0 | – | – | – | 39 | > 100 | > 100 | 58 | > 100 | > 100 | 46 | 80 | – | – | – |
| Cn1c2c(c3ccccc3c1=O)C(=O)c1cc3c(cc1-2)OCO3 | – | – | – | – | – | – | > 100 | – | > 100 | > 100 | > 100 | 22 | 54 | – | – | 20-50% of the activity of 1 uM camptothecin |
| CCCCn1c2c(c3ccccc3c1=O)C(=O)c1cc3c(cc1-2)OCO3 | – | – | – | – | – | 9 | 38 | > 100 | 94 | 37 | 8.2 | 17 | 2.9 | – | – | 20-50% of the activity of 1 uM camptothecin |
| CCCCn1c2c(c3cc(OC)c(OC)cc3c1=O)C(=O)c1cc3c(cc1-2)OCO3 | – | – | – | – | – | – | 16 | > 100 | 78 | – | 21 | 16 | 45 | – | – | 20-50% of the activity of 1 uM camptothecin |

Second part, led by results:

| Top1 cleavage activity [2] | Top1 cleavage activity [6] | Top1 cleavage activity [8] | Top1 cleavage activity [9] | Top1 cleavage activity [10] | Structure (SMILES) | GI50 (SF-539 [1]) [µM] | GI50 (DU-145) [µM] | GI50 (MDA-MB-435 [3]) [µM] | GI50 (OVCAR-3) [µM] | GI50 (SN12C) [µM] | GI50 (UACC-62) [µM] | GI50 (HOP-62) [µM] | GI50 (HCT-116) [µM] | GI50 (SF-539 [4]) [µM] | GI50 (MDA-MB-435 [5]) [µM] | Top1 cleavage activity [7] |
| --- | --- | --- | --- | --- | --- | --- | --- | --- | --- | --- | --- | --- | --- | --- | --- | --- |
| 0 | – | – | – | – | CCN1Cc2cc(OC)c(OC)cc2[C@@H]2[C@H]1c1cc3c(cc1[C@@H]2O)OCO3 | 50 | 41 | 25 | 24 | 26 | – | 30 | 35 | – | – | – |
| 0 | – | – | – | – | COc1cc2c3c(n(C)c(=O)c2cc1OC)-c1cc(OC)c(OC)c(OC)c1C3=O | – | > 100 | – | > 100 | > 100 | 55 | > 100 | > 100 | > 100 | > 100 | – |
| – | – | +/- | – | – | COc1cc2c3c(n(Cc4ccccc4)c(=O)c2cc1OC)-c1cc2c(cc1C3=O)OCO2 | – | 4 | > 100 | > 100 | – | 50 | 12 | > 100 | – | – | – |
| 0 | – | – | – | – | CCN1C(=O)c2cc(OC)c(OC)cc2[C@@H]2[C@H]1c1cc3c(cc1[C@@H]2O)OCO3 | > 100 | > 100 | > 100 | > 100 | > 100 | – | > 100 | > 100 | – | – | – |
| – | – | – | +/- | – | COc1cc2c(cc1OC)[C@H]1C(=O)c3cc(OS(C)(=O)=O)c(OC)cc3[C@H]1N(C)C2=O | – | – | – | – | – | – | – | – | – | – | – |
| – | – | – | – | +/- | COc1cc2c(cc1OC)[C@H]1C(=O)c3cc4c(cc3[C@H]1N(C)C2=O)OCO4 | 3.1 | 4.1 | 17 | 6.7 | 2.1 | 0.42 | 9.4 | 2 | – | – | – |
